Activity and GI50 data for 1 compound are collected here from ChEMBL document CHEMBL4229344 (Eur J Med Chem, 2018).

Series [1] addresses Calcium-dependent protein kinase 1 (Plasmodium falciparum) (UniProt P62344). Kind of series: Binding affinity to wild-type Plasmodium falciparum 3D7 full length CDPK1 (M1 to S524 residues) expressed in mammalian expression system assessed as residual binding level at 1 uM by Kinomescan method relative to control. Summed up:
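KINOMEscan competition binding against 468 purified kinases/mutants, test compound at 1 µM; residual binding relative to control.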

Series [2] concerns the target Tyrosine-protein kinase Fgr (Homo sapiens) (UniProt P09769). Nature of the series: Binding affinity to wild-type human partial length FGR (L233 to T529 residues) expressed in bacterial expression system assessed as residual binding level at 1 uM by Kinomescan method relative to control. Summed up:
(§1)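 Kinome-wide competition binding screen against a panel of 468 purified kinases/mutants, with the test compound at a single concentration of 1 μM. Read-out is the relative binding activity of each kinase in the presence of compound.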

Series [3] addresses Serine/threonine-protein kinase Chk1 (Homo sapiens) (UniProt O14757). Kind of series: Binding affinity to wild-type human partial length CHEK1 (M1 to G289 residues) expressed in bacterial expression system assessed as residual binding level at 1 uM by Kinomescan method relative to control.
The test system of series [4] is Receptor-type tyrosine-protein kinase FLT3 (Homo sapiens), P36888 [N841I]. Kind of series: Binding affinity to human partial length FLT3 N841I mutant (V592 to Y969 residues) expressed in bacterial expression system assessed as residual binding level at 1 uM by Kinomescan method relative to control. The procedure, abridged:
(§2)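 Kinome-wide single-concentration binding screen (KINOMEscan) at 1 μM against a panel of 468 purified kinases and mutants. Read-out is relative binding of each kinase compared with control. Selectivity across the panel was summarised as an S(10) score.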

The target of series [5] is Calcium/calmodulin-dependent protein kinase type 1B (Homo sapiens) (UniProt Q6P2M8). Nature of the series: Binding affinity to wild-type human partial length CAMK1B (W9 to A311 residues) expressed in mammalian expression system assessed as residual binding level at 1 uM by Kinomescan method relative to control.
For series [6], the system named is Mast/stem cell growth factor receptor Kit (Homo sapiens), P10721 [L576P]. Nature of the series: Binding affinity to human partial length KIT L576P mutant (Y545 to D952 residues) expressed in bacterial expression system assessed as residual binding level at 1 uM by Kinomescan method relative to control. The procedure, abridged: as §2
Sequence of Mast/stem cell growth factor receptor Kit (Homo sapiens), P10721 [L576P] (P10721 whole entry L576P, the tested form may be a part): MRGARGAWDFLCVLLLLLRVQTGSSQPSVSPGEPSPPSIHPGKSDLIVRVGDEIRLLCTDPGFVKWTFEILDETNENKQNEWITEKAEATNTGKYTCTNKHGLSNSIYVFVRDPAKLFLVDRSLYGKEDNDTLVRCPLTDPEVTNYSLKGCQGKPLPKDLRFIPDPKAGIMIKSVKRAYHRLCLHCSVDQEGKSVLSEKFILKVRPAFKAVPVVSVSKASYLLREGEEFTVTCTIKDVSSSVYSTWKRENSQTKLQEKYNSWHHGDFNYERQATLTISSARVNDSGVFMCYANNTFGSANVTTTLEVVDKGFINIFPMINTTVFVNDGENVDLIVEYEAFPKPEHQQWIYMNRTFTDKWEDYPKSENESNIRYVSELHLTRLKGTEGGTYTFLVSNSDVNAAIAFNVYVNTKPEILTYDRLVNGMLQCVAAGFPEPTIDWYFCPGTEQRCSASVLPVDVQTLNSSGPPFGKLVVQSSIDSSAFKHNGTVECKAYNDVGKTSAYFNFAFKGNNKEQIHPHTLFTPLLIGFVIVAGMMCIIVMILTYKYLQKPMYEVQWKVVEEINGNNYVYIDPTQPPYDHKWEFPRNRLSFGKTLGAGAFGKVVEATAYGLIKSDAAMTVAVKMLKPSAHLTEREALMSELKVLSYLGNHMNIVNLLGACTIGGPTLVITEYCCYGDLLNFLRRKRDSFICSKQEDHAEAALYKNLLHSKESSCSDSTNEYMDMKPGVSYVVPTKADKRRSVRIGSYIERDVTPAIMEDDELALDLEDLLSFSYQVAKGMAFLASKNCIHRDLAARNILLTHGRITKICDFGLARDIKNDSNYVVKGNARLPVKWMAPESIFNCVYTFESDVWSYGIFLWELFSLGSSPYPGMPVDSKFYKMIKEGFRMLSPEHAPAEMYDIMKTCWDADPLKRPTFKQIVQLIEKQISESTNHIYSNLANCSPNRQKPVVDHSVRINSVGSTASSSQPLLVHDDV
Series [7] deals with Tyrosine-protein kinase ABL1 (Homo sapiens), P00519 [H396P]. Kind of series: Binding affinity to human non-phosphorylated ABL1 H396P mutant (S229 to K512 residues) expressed in mammalian expression system assessed as residual binding level at 1 uM by Kinomescan method relative to control. Summed up:
as §2

The target in series [8] is Phosphatidylinositol 4,5-bisphosphate 3-kinase catalytic subunit alpha isoform (Homo sapiens) (UniProt P42336). Nature of the series: Binding affinity to wild-type human partial length PIK3CA (R108 to N1068 residues) expressed in mammalian expression system assessed as residual binding level at 1 uM by Kinomescan method relative to control.
Series [9] addresses Microtubule-associated serine/threonine-protein kinase 1 (Homo sapiens) (UniProt Q9Y2H9). Kind of series: Binding affinity to wild-type human partial length MAST1 (S346 to V730 residues) expressed in mammalian expression system assessed as residual binding level at 1 uM by Kinomescan method relative to control.
For series [10], the target named is Vascular endothelial growth factor receptor 1 (Homo sapiens) (UniProt P17948). Kind of series: Binding affinity to wild-type human partial length FLT1 (R781 to F1239 residues) expressed in bacterial expression system assessed as residual binding level at 1 uM by Kinomescan method relative to control. Summed up:
as §1

Series [11] deals with Mitogen-activated protein kinase kinase kinase 10 (Homo sapiens) (UniProt Q02779). Kind of series: Binding affinity to wild-type human partial length MLK2 (V52 to W380 residues) expressed in bacterial expression system assessed as residual binding level at 1 uM by Kinomescan method relative to control.
Sequence of Mitogen-activated protein kinase kinase kinase 10 (Homo sapiens) (Q02779 whole entry, looked up, the tested form may be a part): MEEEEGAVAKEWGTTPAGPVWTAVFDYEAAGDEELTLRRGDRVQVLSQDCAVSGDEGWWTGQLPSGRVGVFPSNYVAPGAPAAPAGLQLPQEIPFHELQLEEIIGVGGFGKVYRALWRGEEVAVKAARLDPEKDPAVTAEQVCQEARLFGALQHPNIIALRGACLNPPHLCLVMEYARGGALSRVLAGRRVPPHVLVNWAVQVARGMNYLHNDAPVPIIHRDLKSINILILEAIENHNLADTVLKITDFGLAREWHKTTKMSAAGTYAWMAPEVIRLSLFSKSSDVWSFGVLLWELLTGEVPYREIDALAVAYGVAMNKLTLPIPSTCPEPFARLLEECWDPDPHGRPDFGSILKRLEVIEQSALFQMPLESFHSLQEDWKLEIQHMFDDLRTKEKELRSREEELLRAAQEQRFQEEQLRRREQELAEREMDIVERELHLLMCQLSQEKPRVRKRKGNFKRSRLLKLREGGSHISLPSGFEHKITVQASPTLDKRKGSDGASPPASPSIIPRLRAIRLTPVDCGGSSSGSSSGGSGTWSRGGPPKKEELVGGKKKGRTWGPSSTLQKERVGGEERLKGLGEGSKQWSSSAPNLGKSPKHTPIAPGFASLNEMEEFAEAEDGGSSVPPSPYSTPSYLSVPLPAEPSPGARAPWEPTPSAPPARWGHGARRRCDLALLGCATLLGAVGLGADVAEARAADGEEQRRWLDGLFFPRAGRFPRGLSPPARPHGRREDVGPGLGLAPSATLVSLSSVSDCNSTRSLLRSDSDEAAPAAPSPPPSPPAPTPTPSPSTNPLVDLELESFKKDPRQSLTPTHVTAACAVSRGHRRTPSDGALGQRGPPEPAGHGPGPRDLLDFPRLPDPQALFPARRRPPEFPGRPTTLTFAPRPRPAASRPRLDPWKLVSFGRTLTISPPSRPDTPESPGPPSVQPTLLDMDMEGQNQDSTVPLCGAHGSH
Series [12] deals with Insulin receptor (Homo sapiens) (UniProt P06213). Kind of series: Binding affinity to wild-type human partial length INSR (P997 to E1318 residues) expressed in mammalian expression system assessed as residual binding level at 1 uM by Kinomescan method relative to control.
Sequence of Insulin receptor (Homo sapiens) (P06213 28-758 limits assumed): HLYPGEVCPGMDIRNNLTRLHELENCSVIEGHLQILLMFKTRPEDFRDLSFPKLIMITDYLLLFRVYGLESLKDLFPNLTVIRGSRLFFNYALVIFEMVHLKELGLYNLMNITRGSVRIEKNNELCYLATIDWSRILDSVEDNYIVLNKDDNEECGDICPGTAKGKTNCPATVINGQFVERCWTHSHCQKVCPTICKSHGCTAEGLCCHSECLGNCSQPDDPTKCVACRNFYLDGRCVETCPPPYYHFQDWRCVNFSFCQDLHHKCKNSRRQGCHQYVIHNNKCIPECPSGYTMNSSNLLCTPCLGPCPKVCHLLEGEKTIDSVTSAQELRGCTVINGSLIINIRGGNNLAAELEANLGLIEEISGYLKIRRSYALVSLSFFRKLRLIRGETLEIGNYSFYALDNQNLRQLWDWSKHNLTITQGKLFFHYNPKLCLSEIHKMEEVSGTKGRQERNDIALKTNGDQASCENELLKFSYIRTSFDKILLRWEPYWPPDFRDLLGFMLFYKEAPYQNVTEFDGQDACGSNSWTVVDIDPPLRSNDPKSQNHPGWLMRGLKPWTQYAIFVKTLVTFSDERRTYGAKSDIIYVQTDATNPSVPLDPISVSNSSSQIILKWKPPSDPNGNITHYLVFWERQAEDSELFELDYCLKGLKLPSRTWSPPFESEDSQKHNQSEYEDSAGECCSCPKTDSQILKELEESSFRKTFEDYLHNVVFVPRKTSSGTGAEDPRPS
Sequence of Insulin receptor (Homo sapiens) (P06213 763-1382 limits assumed): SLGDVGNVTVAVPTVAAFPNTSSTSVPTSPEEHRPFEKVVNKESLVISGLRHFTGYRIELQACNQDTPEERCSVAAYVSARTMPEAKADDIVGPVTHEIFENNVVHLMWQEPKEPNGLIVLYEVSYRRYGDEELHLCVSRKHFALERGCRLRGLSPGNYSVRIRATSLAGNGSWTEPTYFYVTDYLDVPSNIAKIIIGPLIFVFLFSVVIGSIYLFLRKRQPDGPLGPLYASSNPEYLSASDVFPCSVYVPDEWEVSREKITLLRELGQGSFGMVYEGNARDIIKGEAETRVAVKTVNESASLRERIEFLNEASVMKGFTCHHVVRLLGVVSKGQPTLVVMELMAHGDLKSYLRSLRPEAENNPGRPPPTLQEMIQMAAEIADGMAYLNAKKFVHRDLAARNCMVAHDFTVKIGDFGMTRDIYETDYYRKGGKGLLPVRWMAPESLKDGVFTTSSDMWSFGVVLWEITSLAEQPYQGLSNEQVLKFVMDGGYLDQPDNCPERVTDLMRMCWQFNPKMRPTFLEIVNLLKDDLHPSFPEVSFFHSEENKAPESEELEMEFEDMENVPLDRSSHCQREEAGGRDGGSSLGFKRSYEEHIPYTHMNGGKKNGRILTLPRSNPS
The target in series [13] is Vascular endothelial growth factor receptor 3 (Homo sapiens) (UniProt P35916). Kind of series: Binding affinity to wild-type human partial length FLT4 (E821 to E1196 residues) expressed in bacterial expression system assessed as residual binding level at 1 uM by Kinomescan method relative to control.
Series [14] deals with Rhodopsin kinase GRK7 (Homo sapiens) (UniProt Q8WTQ7). Kind of series: Binding affinity to wild-type human full length GRK7 (M1 to L553 residues) expressed in mammalian expression system assessed as residual binding level at 1 uM by Kinomescan method relative to control. The procedure, abridged:
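Single-concentration (1 μM) competition-binding screen run by KINOMEscan against a panel of 468 purified kinases and mutants. The read-out is the relative binding activity of the test compound to each kinase.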

Series [15] addresses Serine/threonine-protein kinase TAO1 (Homo sapiens) (UniProt Q7L7X3). Nature of the series: Binding affinity to wild-type human partial length TAOK1 (M1 to A320 residues) expressed in mammalian expression system assessed as residual binding level at 1 uM by Kinomescan method relative to control.
In series [16] the target is Activated CDC42 kinase 1 (Homo sapiens) (UniProt Q07912). Kind of series: Binding affinity to wild-type human partial length TNK2 (S159 to D474 residues) expressed in bacterial expression system assessed as residual binding level at 1 uM by Kinomescan method relative to control.
Series [17] deals with Calcium/calmodulin-dependent protein kinase type II subunit alpha (Homo sapiens) (UniProt Q9UQM7). Nature of the series: Binding affinity to wild-type human partial length CAMK2A (M1 to K328 residues) expressed in bacterial expression system assessed as residual binding level at 1 uM by Kinomescan method relative to control. The procedure, abridged:
as §1

The nature of series [18]: Cytotoxicity against mouse BA/F3 cells after 72 hrs by CellTiter-Glo or CCK-8 assay. The format is cell-based, BaF3. Summed up: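 Parental BaF3 or IL-3-independent TEL-kinase BaF3 lines, made by retroviral infection and puromycin selection, grown in RPMI 1640 with 10% FBS. Cells seeded at 1–3 × 10^4 cells/mL with serial compound concentrations for 72 h. Viability read by CellTiter-Glo luminescence or CCK-8 absorbance at 450/655 nm and normalised to DMSO. GI50 obtained by triplicate testing with linear regression. Selectivity is the ratio of the two GI50 values.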

In series [19] the test system is Epidermal growth factor receptor (Homo sapiens), P00533 [T790M]. Kind of series: Binding affinity to human partial length EGFR T790M mutant (R669 to G1022 residues) expressed in mammalian expression system assessed as residual binding level at 1 uM by Kinomescan method relative to control. Summed up: as §2
Series [20] concerns the target Tyrosine-protein kinase receptor UFO (Homo sapiens) (UniProt P30530). Nature of the series: Binding affinity to wild-type human partial length AXL (R497 to Y821 residues) expressed in bacterial expression system assessed as residual binding level at 1 uM by Kinomescan method relative to control. Summed up: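 Single-concentration KINOMEscan (DiscoverX) binding screen at 1 μM against a panel of 468 purified kinases and mutants. The read-out is binding relative to control.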

Sequence of Tyrosine-protein kinase Fgr (Homo sapiens) (P09769 2-529 limits assumed): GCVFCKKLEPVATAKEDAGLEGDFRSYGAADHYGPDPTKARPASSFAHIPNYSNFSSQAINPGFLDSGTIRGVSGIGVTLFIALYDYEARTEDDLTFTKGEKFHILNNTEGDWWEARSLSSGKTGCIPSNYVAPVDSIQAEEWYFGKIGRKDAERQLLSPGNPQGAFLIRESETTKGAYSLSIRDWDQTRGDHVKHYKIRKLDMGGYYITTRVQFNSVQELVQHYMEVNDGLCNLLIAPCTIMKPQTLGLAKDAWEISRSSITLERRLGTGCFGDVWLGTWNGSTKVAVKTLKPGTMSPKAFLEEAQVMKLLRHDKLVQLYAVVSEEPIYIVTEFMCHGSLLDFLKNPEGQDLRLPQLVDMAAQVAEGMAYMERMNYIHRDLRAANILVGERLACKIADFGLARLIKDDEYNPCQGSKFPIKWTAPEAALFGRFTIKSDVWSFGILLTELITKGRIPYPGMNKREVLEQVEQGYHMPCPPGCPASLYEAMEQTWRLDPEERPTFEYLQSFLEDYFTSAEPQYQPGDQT
Sequence of Calcium-dependent protein kinase 1 (Plasmodium falciparum) (P62344 2-524 limits assumed): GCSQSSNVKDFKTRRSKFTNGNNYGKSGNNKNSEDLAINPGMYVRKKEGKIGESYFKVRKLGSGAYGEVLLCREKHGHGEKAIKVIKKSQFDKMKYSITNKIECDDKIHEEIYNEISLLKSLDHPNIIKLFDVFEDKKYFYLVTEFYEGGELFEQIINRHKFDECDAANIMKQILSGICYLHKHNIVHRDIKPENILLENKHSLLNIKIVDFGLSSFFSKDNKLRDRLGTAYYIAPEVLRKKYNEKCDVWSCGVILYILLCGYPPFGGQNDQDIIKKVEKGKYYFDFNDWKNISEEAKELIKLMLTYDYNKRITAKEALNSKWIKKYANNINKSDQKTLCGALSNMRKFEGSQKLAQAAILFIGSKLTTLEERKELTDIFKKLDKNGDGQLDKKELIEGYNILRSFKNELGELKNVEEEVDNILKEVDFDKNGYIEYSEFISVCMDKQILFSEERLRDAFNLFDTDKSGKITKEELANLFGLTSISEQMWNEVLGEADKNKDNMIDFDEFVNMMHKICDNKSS
Sequence of Serine/threonine-protein kinase Chk1 (Homo sapiens) (O14757 whole entry, the tested form may be a part): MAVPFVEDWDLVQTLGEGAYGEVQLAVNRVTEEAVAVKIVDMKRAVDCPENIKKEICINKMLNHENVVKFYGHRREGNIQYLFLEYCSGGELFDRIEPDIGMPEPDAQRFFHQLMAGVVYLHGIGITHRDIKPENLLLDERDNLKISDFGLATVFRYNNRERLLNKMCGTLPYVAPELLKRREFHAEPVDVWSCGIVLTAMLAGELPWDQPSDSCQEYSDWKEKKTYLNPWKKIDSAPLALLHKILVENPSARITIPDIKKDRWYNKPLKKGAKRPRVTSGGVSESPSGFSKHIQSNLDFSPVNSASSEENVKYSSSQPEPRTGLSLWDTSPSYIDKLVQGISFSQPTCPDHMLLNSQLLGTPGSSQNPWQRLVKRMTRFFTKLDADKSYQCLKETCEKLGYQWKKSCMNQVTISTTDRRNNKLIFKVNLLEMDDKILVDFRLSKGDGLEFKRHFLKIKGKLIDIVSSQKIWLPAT

In the case of `Cc1ccc(NC(=O)c2ccc(CN(CCN(C)C)C(=O)c3cccnc3)cc2)cc1Nc1nccc(-c2cccnc2)n1`, the Activity in series [1] is 82%; in [2], 91%; in [3], 100%; in [4], 100%; in series [5] it was 90%; in [6] it was 0.6%. The Activity in series [7] was determined as 69%; in series [8] it was 100%; in series [9], 100%; in series [10] it was 75%; in series [11], 96%; in [12] it was 100%. For the same compound, the Activity in [13] was 100%; in [14], 100%; in series [15], 100%; in series [16], 88%; in series [17], 89%; in [19], 100%. In addition, the Activity in series [20] came out at 95%. In [18], the 50% growth inhibitory concentration (GI50) at 72 h was > 10 µM.

As a reminder, the GI50 is the concentration that inhibits growth by half. A lower GI50 goes with more potent growth inhibition.
